ChEMBL document CHEMBL1131501, “Cytotoxic activities of Mannich bases of chalcones and related compounds” (J Med Chem, 1998)

Tests used:
Format in all cases: functional, cell-based
P388 = assay: Inhibition of proliferation of murine P388 cells; settings: Mus musculus
Homo sapiens [1] = species: Homo sapiens; assay: Concentration required to inhibit 50% growth of Human CEM T-lymphocytes cells; settings: CCRF-CEM
L1210 = assay: Concentration required to inhibit 50% growth of L1210 leukemia cells; settings: Mus musculus
Homo sapiens [2] = species: Homo sapiens; assay: Concentration required to inhibit 50% growth of human Molt 4/C8 T-lymphocyte cells; settings: Molt4/C8
Tumor Cell line = assay: Evaluation for cytotoxicity to human tumor cell lines.
In short: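 Panel of about 55-60 human tumor lines (leukemia, melanoma, non-small cell lung, colon, CNS, ovarian, renal, prostate, breast) exposed to 10⁻⁸ to 10⁻⁴ M. Growth inhibition was read as intact-cell recovery relative to vehicle control after 48 h.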

| IC50 (P388) | IC50 (L1210) | SMILES | IC50 (Homo sapiens [1]) | IC50 (Homo sapiens [2]) | IC50 (Tumor Cell line) |
| --- | --- | --- | --- | --- | --- |
| 10.2 µM | 39.5 µM | COc1ccc(/C=C/C(=O)c2ccc(OC(=O)/C=C/c3ccccc3)cc2)cc1 | 10.8 µM | 27.9 µM |  |
| 13.1 µM | 7.32 µM | O=C(/C=C/c1ccc([N+](=O)[O-])cc1)c1ccc(O)cc1 | 2.23 µM | 5.94 µM |  |
| 8.7 µM | 32.2 µM | COc1ccc(/C=C/C(=O)c2ccc(O)cc2)cc1 | 5.9 µM | 27.9 µM |  |
| 6.85 µM | 24.5 µM | O=C(/C=C/c1ccccc1Cl)c1ccc(O)cc1 | 13.9 µM | 18.2 µM |  |
| 8.53 µM | 33.8 µM | O=C(/C=C/c1ccc(O)cc1)c1ccc(Cl)c(Cl)c1 | 20 µM | 10.8 µM |  |
| 7.89 µM | 25.2 µM | O=C(/C=C/c1ccc(Cl)cc1Cl)c1ccc(O)cc1 | 10.2 µM | 13.9 µM |  |
| 0.564 µM | 395 µM | O=C(/C=C/c1ccc(/C=C/C(=O)c2ccc(O)cc2)cc1)c1ccc(O)cc1 | 78.6 µM | 30.3 µM | 93.3 µM |
| 8.86 µM | 15.9 µM | CN(C)Cc1cc(C(=O)/C=C/c2cc(F)ccc2F)cc(CN(C)C)c1O | 2.91 µM | 15.4 µM |  |
| 15.1 µM | 32.3 µM | CN(C)Cc1cc(/C=C/C(=O)c2ccc(Br)cc2)cc(CN(C)C)c1O | 21.9 µM | 39.2 µM |  |
| 44.1 µM | 25.8 µM | COc1ccc(/C=C/C(=O)c2cc(CN(C)C)c(O)c(CN(C)C)c2)cc1 | 14.8 µM | 25.3 µM | 29.5 µM |
| 29.6 µM | 17.7 µM | CN(C)Cc1cc(C(=O)/C=C/c2ccccc2)cc(CN(C)C)c1O | 19.6 µM | 20.7 µM | 21.9 µM |
| 3.67 µM | 8.14 µM | CN(C)Cc1cc(C(=O)/C=C/c2ccc(C(F)(F)F)cc2)cc(CN(C)C)c1O | 1.56 µM | 8.3 µM |  |
| 10.3 µM | 15.7 µM | O=C(/C=C/c1ccccc1)c1cc(CN2CCOCC2)c(O)c(CN2CCOCC2)c1 | 6.11 µM | 17.2 µM | 14.5 µM |
| 13.2 µM | 6.84 µM | CN(C)Cc1cc(C(=O)/C=C/c2ccccc2Cl)cc(CN(C)C)c1O | 8.08 µM | 7.13 µM | 9.55 µM |
|  |  | CN(C)Cc1cc(C(=O)/C=C/c2ccc(/C=C/C(=O)c3cc(CN(C)C)c(O)c(CN(C)C)c3)cc2)cc(CN(C)C)c1O |  |  | 26.9 µM |
| 26.9 µM | 16.9 µM | CN(C)Cc1cc(C(=O)/C=C/c2ccc(F)cc2)cc(CN(C)C)c1O | 13.8 µM | 17.2 µM | 20 µM |
| 10.9 µM | 7.09 µM | CN(C)Cc1cc(C(=O)/C=C/c2ccc(Br)cc2)cc(CN(C)C)c1O | 4.78 µM | 8.42 µM | 6.31 µM |
| 5.45 µM | 9.32 µM | CN(C)Cc1cc(/C=C/C(=O)c2ccc(Cl)c(Cl)c2)cc(CN(C)C)c1O | 10.4 µM | 12.4 µM |  |
| 30.8 µM | 40.1 µM | Cc1ccc(/C=C/C(=O)c2cc(CN(C)C)c(O)c(CN(C)C)c2)cc1 | 35.2 µM | 40.2 µM | 17.8 µM |
| 5.44 µM | 5.28 µM | CN(C)Cc1cc(C(=O)/C=C/c2ccc(Cl)cc2Cl)cc(CN(C)C)c1O | 4.87 µM | 5.74 µM | 3.09 µM |
| 13.7 µM | 8.33 µM | CN(C)Cc1cc(C(=O)/C=C/c2ccc(Cl)cc2)cc(CN(C)C)c1O | 6.48 µM | 8.41 µM | 10 µM |
| > 50 µM | 54 µM | CN(C)Cc1cc(C(=O)/C=C/c2ccc(O)cc2)cc(CN(C)C)c1O | 39.1 µM | 44.3 µM | 39.8 µM |

| IC50 (P388) | IC50 (L1210) | SMILES | IC50 (Homo sapiens [1]) | IC50 (Homo sapiens [2]) | IC50 (Tumor Cell line) |
| --- | --- | --- | --- | --- | --- |
|  | 8.29 µM | CN(C)Cc1cc(C(=O)/C=C/c2c(F)cccc2Cl)cc(CN(C)C)c1O | 7.74 µM | 7.92 µM | 9.12 µM |
| 17.7 µM | 8.73 µM | CN(C)Cc1cc(C(=O)/C=C/c2ccc([N+](=O)[O-])cc2)cc(CN(C)C)c1O | 1.75 µM | 4.82 µM | 8.91 µM |
| 5.09 µM | 2.49 µM | CN(C)Cc1cc(C(=O)/C=C/c2ccc(Cl)c(Cl)c2)cc(CN(C)C)c1O | 2.48 µM | 6.99 µM | 2.35 µM |
| 8.66 µM | 5.96 µM | CN(C)Cc1cc(C(=O)/C=C/c2cccc(Cl)c2)cc(CN(C)C)c1O | 2.68 µM | 5.75 µM | 4.68 µM |
| 5.92 µM | 3.83 µM | CN(C)Cc1cc(C(=O)/C=C/c2c(Cl)cccc2Cl)cc(CN(C)C)c1O | 4.33 µM | 5.38 µM | 5.88 µM |
| > 50 µM | 108 µM | CN(C)Cc1cc(/C=C/C(=O)c2ccccc2)cc(CN(C)C)c1O | 22.1 µM | 98 µM |  |
| 16.6 µM | 13.2 µM | O=C(/C=C/c1ccc(Br)cc1)c1ccc(O)cc1 | 1.98 µM | 6.07 µM |  |
| 3.67 µM | 9.07 µM | O=C(/C=C/c1ccc(Cl)cc1)c1ccc(O)cc1 | 3.47 µM | 6.91 µM |  |
| 8.83 µM | 33.8 µM | O=C(/C=C/C=C/c1ccccc1)c1ccc(O)cc1 | 10 µM | 30.8 µM |  |
| 2.82 µM | 21.2 µM | O=C(/C=C/c1cccc(Cl)c1)c1ccc(O)cc1 | 5.4 µM | 6.8 µM |  |
| 11.7 µM | 13.1 µM | O=C(/C=C/c1ccc(Cl)c(Cl)c1)c1ccc(O)cc1 | 1.71 µM | 5.66 µM |  |
| 0.864 µM | 12.2 µM | O=C(/C=C/c1cc(F)ccc1F)c1ccc(O)cc1 | 3.57 µM | 7.88 µM |  |
| 3.82 µM | 265 µM | O=C(/C=C/c1ccccc1)Oc1ccc(C(=O)/C=C/c2ccc(Cl)cc2)cc1 | 45.3 µM | 220 µM |  |
| 5.51 µM | 24.7 µM | Cc1ccc(/C=C/C(=O)c2ccc(O)cc2)cc1 | 11.3 µM | 25.4 µM |  |
| 3.17 µM | 5.15 µM | O=C(/C=C/c1c(Cl)cccc1Cl)c1ccc(O)cc1 | 1.36 µM | 5.15 µM |  |
| 2.49 µM | 13 µM | O=C(/C=C/c1ccc(C(F)(F)F)cc1)c1ccc(O)cc1 | 1.88 µM | 6.33 µM |  |
| 4.62 µM | 46.5 µM | O=C(/C=C/c1ccccc1)Oc1ccc(C(=O)/C=C/c2ccccc2)cc1 | 13.2 µM | 39.2 µM |  |
| 8.55 µM | 15.7 µM | O=C(/C=C/c1ccc(F)cc1)c1ccc(O)cc1 | 3.3 µM | 16.1 µM |  |
|  |  | N[C@@H](Cc1ccc(N(CCCl)CCCl)cc1)C(=O)O |  |  | 26.3 µM |
| 3.12 µM | 23.5 µM | O=C(/C=C/c1ccccc1)c1ccc(O)cc1 [4'-HYDROXYCHALCONE] | 14.7 µM | 13.1 µM |  |
| 14.3 µM | 37.9 µM | O=C(/C=C/c1ccc(O)cc1)c1ccccc1 [4-HYDROXYCHALCONE] | 9.31 µM | 8.58 µM |  |
| 9.63 µM | 41.4 µM | O=C(/C=C/c1ccccc1)c1ccccc1 [CHALCONE] | 12.5 µM | 12.7 µM | 8.32 µM |
